Assay results reported in ChEMBL document CHEMBL4428067, “Drug Discovery against Psoriasis: Identification of a New Potent FMS-like Tyrosine Kinase 3 (FLT3) Inhibitor, 1-(4-((1H-Pyrazolo[3,4-d]pyrimidin-4-yl)oxy)-3-fluorophenyl)-3-(5-(tert-butyl)isoxazol-3-yl)urea, That Showed Potent Activity in a Psoriatic Animal Model” (J Med Chem, 2016).
Activity calls are given as the source filed them. No cut-off for these calls is given here.

Legend:
[1] = organism: Mus musculus; experiment: Antipsoriatic activity in K14-VEGF transgenic mouse model of psoriasis assessed as lower left quadrant FLT3+/CD11c+/B220+ pDC cells in psoriatic plaque lesion at 0.05% applied tropically over lesion for continuous 29 days by flow cytometric analysis (reference value: 4.97%); assay type: functional
[2] = biological target: T1, Receptor-type tyrosine-protein kinase FLT3 (Homo sapiens, UniProt P36888); experiment: Inhibition of recombinant human N-terminal GST-tagged FLT3 (564 to end residues) expressed by baculovirus in Sf21 insect cells measured after 10 mins in presence of [gamma-33P]ATP by scintillation counter method
T1 sequence (P36888 whole entry): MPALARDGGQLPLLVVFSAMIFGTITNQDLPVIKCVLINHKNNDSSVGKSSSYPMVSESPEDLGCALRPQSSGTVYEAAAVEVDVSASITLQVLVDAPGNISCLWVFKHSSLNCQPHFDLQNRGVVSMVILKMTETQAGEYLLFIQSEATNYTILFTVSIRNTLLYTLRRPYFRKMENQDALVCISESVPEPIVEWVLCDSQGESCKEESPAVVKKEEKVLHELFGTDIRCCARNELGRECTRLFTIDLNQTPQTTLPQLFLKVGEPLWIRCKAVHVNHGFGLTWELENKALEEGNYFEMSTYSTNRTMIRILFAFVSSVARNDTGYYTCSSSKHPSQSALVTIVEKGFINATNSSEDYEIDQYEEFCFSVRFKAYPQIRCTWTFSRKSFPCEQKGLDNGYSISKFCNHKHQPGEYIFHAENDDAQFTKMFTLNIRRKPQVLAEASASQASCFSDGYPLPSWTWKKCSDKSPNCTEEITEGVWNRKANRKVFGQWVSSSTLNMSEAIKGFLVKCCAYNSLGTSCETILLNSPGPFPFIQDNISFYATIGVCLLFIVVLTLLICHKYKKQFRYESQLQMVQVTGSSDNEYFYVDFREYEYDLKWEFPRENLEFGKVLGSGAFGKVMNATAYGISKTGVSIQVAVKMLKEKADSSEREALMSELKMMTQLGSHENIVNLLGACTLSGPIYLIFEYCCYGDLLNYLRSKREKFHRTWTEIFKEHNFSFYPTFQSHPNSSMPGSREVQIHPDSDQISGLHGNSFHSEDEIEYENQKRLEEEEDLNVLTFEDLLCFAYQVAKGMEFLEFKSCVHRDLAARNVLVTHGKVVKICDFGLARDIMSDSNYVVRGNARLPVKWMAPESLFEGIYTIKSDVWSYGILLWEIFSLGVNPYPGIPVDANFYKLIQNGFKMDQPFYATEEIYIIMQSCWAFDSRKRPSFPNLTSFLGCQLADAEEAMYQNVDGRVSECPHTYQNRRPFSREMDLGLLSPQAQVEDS

[3] = test system: BMDC; experiment: Decrease in IFN-gamma level in Balb/c mouse BMDCs at 10 nM treated on day 9 post 9 days of FLT3L-stimulation measured after 12 hrs by ELISA; assay type: functional, cell-based
Method in brief: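 BALB/c bone marrow cells were plated at 1×10^6/ml in RPMI-1640 with 10% FCS, 10^-4 M 2-ME, pyruvate, antibiotics and FLT3L for 9 days. On day 9, compound in DMSO or 0.1% DMSO was added. After 12 h, supernatant IFN-γ and IL-23 were measured by ELISA. Three independent experiments.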

[4] = organism: Mus musculus; experiment: Antipsoriatic activity in K14-VEGF transgenic mouse model of psoriasis assessed as lower left quadrant FLT3+/CD11c+/B220+ pDC cells in psoriatic plaque lesion at 0.05% applied tropically over lesion for continuous 29 days by flow cytometric analysis (reference value: 63.7%)
[5] = organism: Mus musculus; experiment: Downregulation of IFN-gamma expression in K14-VEGF transgenic mouse model of psoriasis at 0.05% applied tropically over lesion for 29 days by ELISA; assay type: functional, organism-based
Method in brief: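 K14-VEGF mice were treated for 29 days with 0.05% cream or vehicle, n=3 each. At termination, blood was held at 4 °C for 12 h and then centrifuged. Plasma IFN-γ and IL-17 were measured by ELISA, mean ± SD.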

[6] = biological target: T2, Receptor-type tyrosine-protein kinase FLT3 (Mus musculus) (UniProt Q00342); experiment: Inhibition of FLT3 in Balb/c mouse BMDCs assessed as suppression of FLT3L-induced pDC formation measured as lower left quadrant cells level treated on day 9 post 9 days of FLT3L-stimulation measured after 24 hrs by CD11c PerCP and CD45R/B220 FITC staining based flow cytometric analysis (reference value: 36.5%); design: scale not given: the % may be the effect or the level left
T2 sequence (whole entry): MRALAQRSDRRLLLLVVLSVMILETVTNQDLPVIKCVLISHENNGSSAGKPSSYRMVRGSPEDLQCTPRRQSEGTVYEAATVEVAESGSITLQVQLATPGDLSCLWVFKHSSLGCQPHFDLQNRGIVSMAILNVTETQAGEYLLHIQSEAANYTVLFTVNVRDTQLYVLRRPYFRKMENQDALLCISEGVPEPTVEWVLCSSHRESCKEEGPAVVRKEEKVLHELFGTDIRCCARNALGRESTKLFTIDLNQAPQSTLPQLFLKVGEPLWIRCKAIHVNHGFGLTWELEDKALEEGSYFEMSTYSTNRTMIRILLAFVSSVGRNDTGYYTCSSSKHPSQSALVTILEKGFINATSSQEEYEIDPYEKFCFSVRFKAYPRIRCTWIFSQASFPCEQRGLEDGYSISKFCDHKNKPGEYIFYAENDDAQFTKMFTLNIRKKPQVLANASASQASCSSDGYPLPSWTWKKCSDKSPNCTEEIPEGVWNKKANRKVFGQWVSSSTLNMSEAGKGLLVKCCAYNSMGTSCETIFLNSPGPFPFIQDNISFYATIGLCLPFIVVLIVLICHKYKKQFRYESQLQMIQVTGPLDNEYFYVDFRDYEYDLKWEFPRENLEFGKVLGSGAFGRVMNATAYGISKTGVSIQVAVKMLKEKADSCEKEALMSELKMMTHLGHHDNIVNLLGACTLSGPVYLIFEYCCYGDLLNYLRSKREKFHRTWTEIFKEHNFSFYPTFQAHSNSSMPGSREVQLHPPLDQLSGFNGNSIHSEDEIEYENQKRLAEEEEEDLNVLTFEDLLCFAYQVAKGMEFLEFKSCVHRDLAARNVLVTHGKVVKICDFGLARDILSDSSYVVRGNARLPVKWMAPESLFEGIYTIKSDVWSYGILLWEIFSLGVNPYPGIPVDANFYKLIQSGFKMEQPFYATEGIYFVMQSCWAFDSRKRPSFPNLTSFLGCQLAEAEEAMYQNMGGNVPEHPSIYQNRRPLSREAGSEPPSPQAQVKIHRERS
Method in brief: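 BALB/c bone marrow cells were cultured at 1×10^6/ml with FLT3L in supplemented RPMI-1640 for 9 days. Compound in DMSO or 0.1% DMSO was added on day 9 for 24 h. Cells were stained for 30 min with CD11c PerCP plus B220 FITC (pDC: CD11c+ B220+) or MHC II FITC (mDC: CD11c+ MHC II+), then analysed by flow cytometry. Three independent experiments.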

CC(C)(C)c1cc(NC(=O)Nc2ccc(Oc3ncnc4[nH]ncc34)c(F)c2)no1
Activity [1]: 11% | IC50 [2]: 5 nM | inhibition [3]: Active | Activity [4]: 89.9% | Activity [5]: Active | Activity [6]: 47.2%
